Results from ChEMBL document CHEMBL3593164, “Rational Design and Synthesis of Thioridazine Analogues as Enhancers of the Antituberculosis Therapy” (J Med Chem, 2015).

Experiments:
[1] = system: Mycobacterium tuberculosis; test: Inhibition of multidrug resistance efflux pump in Mycobacterium tuberculosis H37Rv assessed as amikacin MIC at 3.75 ug/ml after 7 days by two-dimensional broth microdilution checkerboard assay; details: 168 h
Outline: (§1)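 M. tuberculosis H37Rv ATCC27294. MICs of INH, RIF, AMK, OFX and EtBr were determined alone and with sub-inhibitory concentrations of test compound by two-dimensional broth microdilution checkerboard. Where a compound's MIC was not determinable, the highest concentration still allowing growth was taken as ½ MIC. FIC = MIC in combination / MIC alone. FIC ≤0.25 was scored as synergism and ≥2 as antagonism.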

[2] = system: Mycobacterium tuberculosis; test: Inhibition of multidrug resistance efflux pump in Mycobacterium tuberculosis H37Rv assessed as rifampin MIC at 3.75 ug/ml after 7 days by two-dimensional broth microdilution checkerboard assay; details: 168 h; outline: as §1
[3] = system: Mycobacterium tuberculosis; test: Inhibition of multidrug resistance efflux pump in Mycobacterium tuberculosis H37Rv assessed as isoniazid MIC at 3.75 ug/ml after 7 days by two-dimensional broth microdilution checkerboard assay; details: 168 h
Outline: (§2)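 M. tuberculosis H37Rv two-dimensional broth microdilution checkerboard. MICs of INH, RIF, AMK, OFX or EtBr were determined without and with graded sub-inhibitory compound concentrations, starting at ½ MIC. Where MIC was undeterminable, the highest concentration still permitting growth was taken as ½ MIC. FIC = MIC of antibacterial in combination / MIC alone. FIC ≤0.25 was scored as synergism and ≥2 as antagonism.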

[4] = system: Mycobacterium tuberculosis; test: Inhibition of multidrug resistance efflux pump in Mycobacterium tuberculosis H37Rv assessed as rifampin MIC at 0.23 ug/ml after 7 days by two-dimensional broth microdilution checkerboard assay; details: 168 h; outline: as §1
[5] = system: Mycobacterium tuberculosis; test: Inhibition of multidrug resistance efflux pump in Mycobacterium tuberculosis H37Rv assessed as isoniazid MIC at 0.47 ug/ml after 7 days by two-dimensional broth microdilution checkerboard assay; details: 168 h; outline: as §1
[6] = system: Mycobacterium tuberculosis; test: Inhibition of multidrug resistance efflux pump in Mycobacterium tuberculosis H37Rv assessed as reduction in ethidium bromide MIC at 7.5 ug/ml after 7 days by two-dimensional broth microdilution checkerboard assay; outline: as §2
[7] = system: Mycobacterium tuberculosis; test: Inhibition of multidrug resistance efflux pump in Mycobacterium tuberculosis H37Rv assessed as ofloxacin MIC at 0.12 ug/ml after 7 days by two-dimensional broth microdilution checkerboard assay; details: 168 h; outline: as §1
[8] = system: Mycobacterium tuberculosis; test: Inhibition of multidrug resistance efflux pump in Mycobacterium tuberculosis H37Rv assessed as rifampin MIC at 7.5 ug/ml after 7 days by two-dimensional broth microdilution checkerboard assay; details: 168 h; outline: as §2
[9] = system: Mycobacterium tuberculosis; test: Inhibition of multidrug resistance efflux pump in Mycobacterium tuberculosis H37Rv assessed as rifampin MIC at 1.88 ug/ml after 7 days by two-dimensional broth microdilution checkerboard assay; details: 168 h; outline: as §1
[10] = system: Mycobacterium tuberculosis; test: Inhibition of multidrug resistance efflux pump in Mycobacterium tuberculosis H37Rv assessed as ethidium bromide MIC at 1 ug/ml after 7 days by two-dimensional broth microdilution checkerboard assay; details: 168 h; outline: as §2
[11] = system: Mycobacterium tuberculosis; test: Inhibition of multidrug resistance efflux pump in Mycobacterium tuberculosis H37Rv assessed as isoniazid MIC at 2 ug/ml after 7 days by two-dimensional broth microdilution checkerboard assay; details: 168 h
[12] = system: Mycobacterium tuberculosis; test: Inhibition of multidrug resistance efflux pump in Mycobacterium tuberculosis H37Rv assessed as ethidium bromide MIC at 2 ug/ml after 7 days by two-dimensional broth microdilution checkerboard assay; details: 168 h
[13] = system: Mycobacterium tuberculosis; test: Inhibition of multidrug resistance efflux pump in Mycobacterium tuberculosis H37Rv assessed as rifampin MIC at 1 ug/ml after 7 days by two-dimensional broth microdilution checkerboard assay; details: 168 h; outline: as §2
[14] = system: Mycobacterium tuberculosis; test: Inhibition of multidrug resistance efflux pump in Mycobacterium tuberculosis H37Rv assessed as ofloxacin MIC at 2 ug/ml after 7 days by two-dimensional broth microdilution checkerboard assay; details: 168 h
[15] = system: Mycobacterium tuberculosis; test: Inhibition of multidrug resistance efflux pump in Mycobacterium tuberculosis H37Rv assessed as reduction in amikacin MIC at 128 ug/ml after 7 days by two-dimensional broth microdilution checkerboard assay

## CSc1ccc2c(c1)N(CCC1CCCCN1C)c1ccccc1S2 (stereo not given) [THIORIDAZINE]
[1]
  MIC: 1 µg/mL
[2]
  MIC: 1 µg/mL
[3]
  MIC: 0.05 µg/mL
[4]
  MIC: 1 µg/mL
[5]
  MIC: 0.1 µg/mL
[6]
  fold change (FC): >64
[7]
  MIC: 1 µg/mL
[8]
  MIC: < 0.0156 µg/mL
[9]
  MIC: 1 µg/mL

## CN1CCCCC1CCn1c2ccccc2c2ccccc21 (racemic)
[10]
  MIC: 12.5 µg/mL
[11]
  MIC: 0.1 µg/mL
[12]
  MIC: 12.5 µg/mL
[13]
  MIC: 1 µg/mL
[14]
  MIC: 1 µg/mL

## CN1CCCCC1CCn1ccc2ccc(Br)cc21 (racemic)
[15]
  fold change (FC): >128
